5 compounds from ChEMBL document CHEMBL1132974 (J Med Chem, 2000) can be followed below.

For assay [1], the species on record is Cavia porcellus. The assay can be described thus: (§1) Effective concentration for agonism activity in Endothelium-Denuded guinea pig aortic segment. Conditions: Aorta, read-out: Log EC50 (converted).
For assay [2], the species on record is Cavia porcellus. In words: Effective concentration for agonism activity in guinea pig ileal whole segment. Conditions: read-out: Log EC50 (converted).
Assay [3] is filed under the species Cavia porcellus. In words: (§2) Effective concentration for agonism activity in endothelium-denuded guinea pig aortic segment. As to conditions: Aorta, read-out: Log EC50 (converted).
Another assay is filed under the species Rattus norvegicus. In words: tissue or blood. Conditions: Aorta, read-out: Log EC50 (converted).
For assay [4], the target named is Histamine H1 receptor (Cavia porcellus) (UniProt P31389). The assay can be described thus: Negative logarithm of receptor dissociation constant Kp was reported. The format is functional. An outline of the steps:
(§3)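 Guinea-pig ileum (0.1 µM atropine, 37 °C Tyrode's). […] Where several partial-agonist concentrations were used, the overall value comes from a Kaumann-Marano plot with slope constrained to unity.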

The target is the same in assay [5]. The assay can be described thus: Intrinsic activity of the compounddwas reported in guinea pig ileum whole segment. The format is functional, tissue-based.
Assay [6] shares this target. The assay can be described thus: Relative potency in guinea pig ileum whole segment; value ranges from 4 to 15. The format is functional, tissue-based.
Assay [7] concerns the target T1, Histamine H1 receptor (Cavia porcellus, UniProt P31389). In words: Effective concentration for agonist activity in guinea pig ileum whole segment. The format is functional, tissue-based.
For assay [8], the target named is T2, Alpha-1D adrenergic receptor (Rattus norvegicus, UniProt P23944).
T2 sequence (P23944 whole entry): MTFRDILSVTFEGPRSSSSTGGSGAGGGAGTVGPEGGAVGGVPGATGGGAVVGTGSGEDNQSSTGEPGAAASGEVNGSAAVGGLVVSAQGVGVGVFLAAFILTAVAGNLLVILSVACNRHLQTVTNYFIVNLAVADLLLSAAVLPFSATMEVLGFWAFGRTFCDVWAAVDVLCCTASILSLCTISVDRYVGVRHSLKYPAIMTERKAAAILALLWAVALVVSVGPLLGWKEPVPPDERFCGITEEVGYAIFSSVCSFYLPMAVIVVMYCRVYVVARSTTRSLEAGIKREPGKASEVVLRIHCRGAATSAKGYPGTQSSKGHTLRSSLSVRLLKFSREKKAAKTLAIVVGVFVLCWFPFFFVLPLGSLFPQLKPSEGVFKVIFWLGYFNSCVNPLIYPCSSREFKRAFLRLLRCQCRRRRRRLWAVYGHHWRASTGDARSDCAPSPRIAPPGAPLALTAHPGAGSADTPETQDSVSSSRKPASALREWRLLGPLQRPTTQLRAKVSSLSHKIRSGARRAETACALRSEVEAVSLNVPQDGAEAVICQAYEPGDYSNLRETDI
In words: Compound was evaluated for its antagonist affinity towards Alpha-1D adrenergic receptor of rat. The format is functional. As to conditions: read-out: pA2 (converted). An outline of the steps:
(§4)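 Functional antagonism in rat tissues: α1D (thoracic aorta), 5-HT2A (tail artery), 5-HT4 (oesophageal tunica muscularis mucosae). Results are given as apparent pA2 from single-concentration rightward shifts, or pD'2 when only curve depression occurred.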

The target in assay [9] is Beta-1 adrenergic receptor (Cavia porcellus, UniProt B0FL73). The assay can be described thus: Compound was evaluated for its antagonist affinity towards Beta-1 adrenergic receptor of guinea pig. The format is functional. Conditions: read-out: pA2 (converted). Summed up: (§5)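 Functional antagonism assays in guinea-pig tissues, each run with 1 µM mepyramine present: M3 (whole ileum), β1 (right atrium), 5-HT1B (iliac artery), 5-HT3 (quiescent ileal longitudinal muscle with myenteric plexus). Results are given as apparent pA2, or pD'2 when only curve depression occurred.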
Chain of Beta-1 adrenergic receptor (B0FL73 whole entry): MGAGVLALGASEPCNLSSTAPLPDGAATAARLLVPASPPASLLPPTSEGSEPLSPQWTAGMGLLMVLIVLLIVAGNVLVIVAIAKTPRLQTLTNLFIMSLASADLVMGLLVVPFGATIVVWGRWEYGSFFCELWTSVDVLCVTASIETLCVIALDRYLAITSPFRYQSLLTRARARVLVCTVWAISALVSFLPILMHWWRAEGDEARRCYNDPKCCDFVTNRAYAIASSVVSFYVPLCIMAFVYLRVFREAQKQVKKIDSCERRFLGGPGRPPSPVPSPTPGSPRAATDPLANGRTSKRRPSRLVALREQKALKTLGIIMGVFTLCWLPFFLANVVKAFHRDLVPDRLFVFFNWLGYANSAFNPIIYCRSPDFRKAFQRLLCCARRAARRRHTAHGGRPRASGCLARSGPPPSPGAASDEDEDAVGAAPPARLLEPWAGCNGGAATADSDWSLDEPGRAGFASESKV

Assay [10] has as its target T3, Histamine H1 receptor (Rattus norvegicus, UniProt P31390). The assay can be described thus: Effective concentration for agonism activity in relaxed rat aortic rings with intact endothelium, submaximally precontracted with 15.8 nM U-46,619. The format is functional, tissue-based, Aorta.
The target in another assay is Histamine H3 receptor (Cavia porcellus, UniProt Q9JI35). In words: Compound was evaluated for its antagonist affinity towards Histamine H3 receptor of guinea pig. The format is functional. Conditions: read-out: pA2 (converted). An outline of the steps: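 Electrically stimulated guinea-pig ileal longitudinal muscle with myenteric plexus, isometric (7.5 mN). Cumulative (R)-α-methylhistamine curves were run with and without test compound (20 min), with 1 µM mepyramine present. Values were apparent pA2, or pD'2 where curves were depressed.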
Chain of Histamine H3 receptor (Q9JI35 whole entry): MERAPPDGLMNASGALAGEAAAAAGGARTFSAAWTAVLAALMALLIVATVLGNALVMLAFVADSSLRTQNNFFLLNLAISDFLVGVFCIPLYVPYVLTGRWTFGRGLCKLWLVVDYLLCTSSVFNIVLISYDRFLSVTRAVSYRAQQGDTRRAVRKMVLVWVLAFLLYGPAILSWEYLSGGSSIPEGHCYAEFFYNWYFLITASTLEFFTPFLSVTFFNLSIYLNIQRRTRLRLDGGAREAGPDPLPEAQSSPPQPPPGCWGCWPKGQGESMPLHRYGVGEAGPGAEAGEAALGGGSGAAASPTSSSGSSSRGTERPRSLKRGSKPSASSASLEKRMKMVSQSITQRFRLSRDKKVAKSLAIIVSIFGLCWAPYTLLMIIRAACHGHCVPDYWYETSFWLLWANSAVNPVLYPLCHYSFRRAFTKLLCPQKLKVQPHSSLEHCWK

Assay [11] addresses T1, Histamine H1 receptor. The assay can be described thus: Compound was evaluated for mepyramine antagonism effects in guinea pig aorta (contraction) at a mepyramine concentration of 100 nM. The format is functional, tissue-based. Conditions: read-out: pA2 (converted). An outline of the steps: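 Guinea-pig aortic rings with endothelium damaged, isometric (10 mN), 37 °C Krebs-Henseleit. Agonist curves were run with mepyramine (100 nM, about 60 min) after threshold PGF2α precontraction. Apparent pA2 = −log c + log(r−1).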

The target of assay [12] is T1, Histamine H1 receptor. The assay can be described thus: Antagonism of guinea pig ileum contraction at 100 nM mepyramine. The format is functional, tissue-based. Conditions: read-out: pA2 (converted). Summed up: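 Guinea-pig whole ileal segments (2.0–2.5 cm), isotonic, preload 0.5 g, Tyrode's at 37 °C, 95% O2/5% CO2, with 0.1 µM atropine throughout. […] Apparent pA2 = −log c + log(r−1); full pA2 from Schild plot, slope fixed at 1.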

A further assay deals with Histamine H2 receptor (Cavia porcellus, UniProt P47747). The assay can be described thus: Compound was evaluated for its antagonist affinity towards Histamine H2 receptor of guinea pig. The format is functional. As to conditions: read-out: pA2 (converted).
Chain of Histamine H2 receptor (P47747 whole entry): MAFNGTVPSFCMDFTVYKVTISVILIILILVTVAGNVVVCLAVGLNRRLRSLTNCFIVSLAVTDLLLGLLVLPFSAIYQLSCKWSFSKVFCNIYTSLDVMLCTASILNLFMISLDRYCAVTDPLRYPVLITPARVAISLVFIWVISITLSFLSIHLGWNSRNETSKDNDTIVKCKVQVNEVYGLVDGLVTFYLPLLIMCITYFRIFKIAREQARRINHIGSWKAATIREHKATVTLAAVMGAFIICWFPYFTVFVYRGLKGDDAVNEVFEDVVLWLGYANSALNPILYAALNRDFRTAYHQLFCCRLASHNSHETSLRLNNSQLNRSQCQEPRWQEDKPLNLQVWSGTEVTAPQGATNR
Assay [13] has as its target T1, Histamine H1 receptor. The assay is described as §1. The format is functional, tissue-based, Aorta. Summed up:
(§6)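 Guinea-pig thoracic aortic rings (2–4 mm), endothelium rubbed off, isometric (10 mN), modified Krebs-Henseleit (1.80 mM Ca2+), 37 °C. Cimetidine, corticosterone and cocaine (30 µM each), prazosin and yohimbine (0.3 µM each) and propranolol (0.1 µM) were present. […] The pEC50 shift was corrected using untreated control preparations.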

Assay [14] addresses T1, Histamine H1 receptor. The description is as §2. The format is functional, tissue-based, Aorta. An outline of the steps: as §6
Assay [15] deals with Muscarinic acetylcholine receptor M3 (Cavia porcellus, UniProt Q8VH26). In words: Compound was evaluated for its antagonist affinity towards Muscarinic acetylcholine receptor M3 of guinea pig. As to conditions: read-out: pA2 (converted). The format is functional. An outline of the steps: as §5
Chain of Muscarinic acetylcholine receptor M3 (Q8VH26 whole entry): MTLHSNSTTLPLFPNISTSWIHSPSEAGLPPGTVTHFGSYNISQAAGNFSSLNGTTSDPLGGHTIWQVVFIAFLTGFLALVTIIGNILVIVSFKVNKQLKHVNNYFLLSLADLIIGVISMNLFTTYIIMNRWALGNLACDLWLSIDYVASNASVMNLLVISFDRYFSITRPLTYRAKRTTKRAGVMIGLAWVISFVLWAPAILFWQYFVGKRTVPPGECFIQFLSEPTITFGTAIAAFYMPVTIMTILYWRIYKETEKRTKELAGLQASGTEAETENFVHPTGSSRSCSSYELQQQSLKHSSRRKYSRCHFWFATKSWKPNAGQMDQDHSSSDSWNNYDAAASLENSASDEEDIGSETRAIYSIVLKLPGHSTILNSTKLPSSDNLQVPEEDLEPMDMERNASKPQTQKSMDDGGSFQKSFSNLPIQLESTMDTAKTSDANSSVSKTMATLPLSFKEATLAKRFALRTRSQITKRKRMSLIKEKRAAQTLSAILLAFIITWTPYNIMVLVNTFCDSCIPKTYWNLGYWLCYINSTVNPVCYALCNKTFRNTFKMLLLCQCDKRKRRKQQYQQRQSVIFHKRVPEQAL
Assay [16] deals with 5-hydroxytryptamine receptor 2A (Rattus norvegicus, UniProt P14842). The assay can be described thus: Compound was evaluated for its antagonist affinity towards 5-hydroxytryptamine 2A receptor of rat. As to conditions: read-out: pA2 (converted). The format is functional. Summed up:
as §4

Assay [17] has as its target 5-hydroxytryptamine receptor 4 (Rattus norvegicus, UniProt Q62758). The assay can be described thus: Compound was evaluated for its antagonist affinity towards 5-hydroxytryptamine 4 receptor of rat. The format is functional. As to conditions: read-out: pA2 (converted). Summed up:
as §4

Assay [18] has as its target T3, Histamine H1 receptor. The assay can be described thus: Compound was evaluated for mepyramine antagonism effects in rat aorta (relaxation) at a mepyramine concentration of 100 nM. Conditions: read-out: pA2 (converted).
Assay [19] has as its target Histamine H1 receptor (Rattus norvegicus) (UniProt P31390). In words: The compound was evaluated for intrinsic activity in relaxed rat aortic rings with intact endothelium, submaximally precontracted with 15.8 nM U-46,619. The format is functional, tissue-based. The arrangement: unit not given here. As to conditions: Aorta.
Target sequence in this assay (P31390 whole entry): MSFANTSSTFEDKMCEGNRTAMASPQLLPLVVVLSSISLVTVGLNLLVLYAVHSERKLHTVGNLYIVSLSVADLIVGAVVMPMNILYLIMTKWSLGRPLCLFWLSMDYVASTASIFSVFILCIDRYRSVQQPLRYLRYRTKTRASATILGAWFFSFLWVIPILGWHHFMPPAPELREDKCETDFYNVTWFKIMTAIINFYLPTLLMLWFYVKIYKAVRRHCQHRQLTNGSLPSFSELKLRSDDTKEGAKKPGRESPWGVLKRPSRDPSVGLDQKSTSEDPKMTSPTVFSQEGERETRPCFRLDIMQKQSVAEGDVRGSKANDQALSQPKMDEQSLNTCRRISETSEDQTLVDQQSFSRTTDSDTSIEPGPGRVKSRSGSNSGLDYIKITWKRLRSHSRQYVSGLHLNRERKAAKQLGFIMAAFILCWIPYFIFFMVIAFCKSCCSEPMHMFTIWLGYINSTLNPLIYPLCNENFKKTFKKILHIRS
The target is the same in assay [20]. In words: Relative potency was recorded in relaxed rat aortic rings with intact endothelium, submaximally precontracted with 15.8 nM U-46,619; value ranges from 244 to 450. The format is functional, tissue-based. As to conditions: Aorta.
Target sequence in this assay (P31390 whole entry): as above
Assay [21] addresses Histamine H1 receptor (Cavia porcellus) (UniProt P31389). In words: Intrinsic activity was reported in guinea pig ileum whole segment. The format is functional, tissue-based.
For assay [22] the target is unchanged. The assay can be described thus: Relative potency in guinea pig ileum whole segment; value ranges from 51 to 88. The format is functional, tissue-based.
For assay [23] the target is unchanged. The assay can be described thus: Negative logarithm of receptor dissociation constant Kp was reported in guinea pig ileum whole segment. The format is functional, tissue-based. Summed up:
as §3

Assay [24] concerns the target Histamine H1 receptor (Rattus norvegicus) (UniProt P31390). The assay can be described thus: concentration of mepyramine was determined.
Target sequence in this assay (P31390 whole entry, looked up): as the sequence (P31390 whole entry) above
Assay [25] has as its target Serotonin 3 (5-HT3) receptor. In words: Compound was evaluated for its antagonist affinity towards 5-hydroxytryptamine 3 receptor of guinea pig. The format is functional, Cavia porcellus. An outline of the steps: as §5
The target in assay [26] is Histamine H1 receptor (Cavia porcellus) (UniProt P31389). The assay can be described thus: Antagonist effects was studied on contraction of guinea-pig ileum preparation; value ranges from 3 to 30; f means observed by Kaumann-Marano plot. The format is functional, tissue-based.
Chain of Histamine H1 receptor (Cavia porcellus) (P31389 whole entry): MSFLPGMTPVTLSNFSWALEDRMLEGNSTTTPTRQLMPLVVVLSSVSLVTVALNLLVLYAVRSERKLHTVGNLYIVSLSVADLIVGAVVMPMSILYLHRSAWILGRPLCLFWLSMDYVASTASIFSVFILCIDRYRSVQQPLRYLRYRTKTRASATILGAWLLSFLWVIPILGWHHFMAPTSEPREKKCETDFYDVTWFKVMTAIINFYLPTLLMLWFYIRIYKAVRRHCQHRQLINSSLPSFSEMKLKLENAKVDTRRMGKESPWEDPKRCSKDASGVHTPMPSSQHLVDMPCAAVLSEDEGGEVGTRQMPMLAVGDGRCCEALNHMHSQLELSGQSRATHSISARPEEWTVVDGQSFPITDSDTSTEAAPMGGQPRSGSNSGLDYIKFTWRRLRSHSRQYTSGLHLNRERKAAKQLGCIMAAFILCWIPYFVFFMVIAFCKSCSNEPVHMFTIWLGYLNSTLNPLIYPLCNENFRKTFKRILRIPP
Assay [27] shares this target. The assay can be described thus: concentration of mepyramine was determined; value ranges from 1 to 30. The format is functional. An outline of the steps: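 Guinea-pig ileum segments (either sex), mounted isotonically (0.5 g preload) at 37 °C in aerated Tyrode's with 0.1 µM atropine. […] Full pA2 was taken from an Arunlakshana-Schild plot with the slope constrained to unity.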

For assay [28], the target named is Histamine H1 receptor (Rattus norvegicus) (UniProt P31390). In words: Intrinsic activity of the histamine as reported in relaxed rat aortic rings with intact endothelium, submaximally precontracted with 15.8 nM U-46,619. As to conditions: Aorta. The format is functional, tissue-based.
Target sequence in this assay (P31390 whole entry): as the sequence (P31390 whole entry) above
The target is the same in assay [29]. In words: maximum relaxation evoked by carbachol in relaxed rat aortic rings with intact endothelium, submaximally precontracted with 15.8 nM U-46,619. The format is functional, tissue-based. Conditions: Aorta.
Target sequence in this assay (P31390 whole entry): as above
Assay [30] concerns the target Histamine H1 receptor (Cavia porcellus) (UniProt P31389). The assay can be described thus: The compound was evaluated for intrinsic activity i.e. maximum histamine controls relative to contraction evoked by 10 uM PGF2-alpha. The format is functional. Summed up:
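Endothelium-denuded guinea-pig aortic rings, set up as in the contraction assay, challenged twice with PGF2α (10 µM). Rings were precontracted with a threshold PGF2α level (usually 0.4–1.5 µM, 10–20% of the 10 µM response).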

Assay [31] shares this target. The assay can be described thus: Negative logarithm of receptor dissociation constant Kp was reported guinea pig ileal whole segment. The format is functional. An outline of the steps:
as §3

The target is the same in assay [32]. In words: Intrinsic activity was reported in guinea pig ileum whole segment. The format is functional, tissue-based.
Assay [33] has the same target. The assay can be described thus: The compound was evaluated for intrinsic activity i.e. second curves of histamine controls set to 100%, aorta primed with histamine; termed: intrinsic activity.

Several values for one entry are separate records, joined by “and”; a condition that tells them apart may be missing. Equal entries are not always repeated. A value given as a limit tells only on which side of the number the result lay.

T3 sequence (P31390 whole entry): as above
T1 sequence (P31389 whole entry): as the sequence (P31389 whole entry) above
Chain of 5-hydroxytryptamine receptor 4 (Q62758 whole entry): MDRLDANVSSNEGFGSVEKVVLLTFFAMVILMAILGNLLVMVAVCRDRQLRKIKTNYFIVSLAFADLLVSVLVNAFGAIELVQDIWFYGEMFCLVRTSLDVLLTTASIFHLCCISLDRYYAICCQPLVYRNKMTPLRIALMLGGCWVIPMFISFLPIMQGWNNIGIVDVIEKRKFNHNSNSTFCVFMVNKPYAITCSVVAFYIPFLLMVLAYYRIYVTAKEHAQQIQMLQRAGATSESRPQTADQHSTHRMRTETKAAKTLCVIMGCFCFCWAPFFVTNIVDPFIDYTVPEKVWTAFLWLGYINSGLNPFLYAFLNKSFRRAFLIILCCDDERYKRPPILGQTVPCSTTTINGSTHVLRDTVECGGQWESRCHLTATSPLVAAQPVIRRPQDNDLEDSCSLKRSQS
Chain of 5-hydroxytryptamine receptor 2A (P14842 whole entry): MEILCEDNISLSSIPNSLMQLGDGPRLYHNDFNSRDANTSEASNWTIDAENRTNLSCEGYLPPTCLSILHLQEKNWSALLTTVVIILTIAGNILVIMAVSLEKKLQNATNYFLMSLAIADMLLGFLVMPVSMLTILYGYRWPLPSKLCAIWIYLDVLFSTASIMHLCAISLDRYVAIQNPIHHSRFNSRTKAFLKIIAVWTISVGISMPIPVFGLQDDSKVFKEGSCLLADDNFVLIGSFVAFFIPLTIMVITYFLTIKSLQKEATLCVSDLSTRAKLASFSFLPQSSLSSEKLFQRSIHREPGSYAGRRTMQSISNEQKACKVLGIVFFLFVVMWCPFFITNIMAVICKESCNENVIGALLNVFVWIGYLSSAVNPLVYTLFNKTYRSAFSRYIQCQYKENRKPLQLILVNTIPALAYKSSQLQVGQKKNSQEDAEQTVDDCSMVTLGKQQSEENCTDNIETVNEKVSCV

For `NCCc1c[nH]cn1` [HISTAMINE], the 50% effective concentration (EC50) is 316 nM in the assay filed under Cavia porcellus [1], 200 nM in the assay filed under Cavia porcellus [2], 2240 nM in the assay filed under Cavia porcellus [3] and 4470 nM in the assay listed under Rattus norvegicus.
In assay [4], `NCCc1c[nH]c(C(c2ccccc2)c2ccccc2)n1` had a pKp of 5.37. In addition, in assay [5], the Emax was determined as 28. The compound also displayed a Relative potency in assay [6] of 8. This compound also showed an EC50 at Histamine H1 receptor [7] of 2570 nM.
Consider `CNCCc1cnc(CCC(c2ccccc2)c2ccccc2)[nH]1`, for which the Kb in assay [8] was 5750 nM; in assay [9] it was 14500 nM; on Histamine H3 receptor, over 1580 nM; at Histamine H1 receptor [11] it was 1.78 nM; at Histamine H1 receptor [12], 0.741 nM and 1.35 nM; on Histamine H2 receptor, 12600 nM. The Kb is 3550 nM in assay [15], 4070 nM in [16], over 1580 nM in [17] and 9.55 nM on Histamine H1 receptor [18]. For the same compound, the EC50 at Histamine H1 receptor [10] was 158 nM; at Histamine H1 receptor [13], 77.6 nM; at Histamine H1 receptor [14] it was 490 nM; on Histamine H1 receptor [7], 57.5 nM.
In the case of `c1ccc(C(CCc2nc(CCN3CCCC3)c[nH]2)c2ccccc2)cc1`, the Emax in assay [19] worked out at 21; in assay [21], 28. Besides, the values for the EC50 on Histamine H1 receptor [10] and at Histamine H1 receptor [7] were 1350 nM and 295 nM, respectively. The Relative potency in assay [20] amounted to 331; in [22], 67. In assay [23], this compound showed a pKp of 6.52. Besides, the Concentration in assay [24] came out at 100 nM.
Turning to `NCCc1c[nH]c(CCC(c2ccccc2)c2ccccc2)n1`, the pA2 in assay [25] is under 5.7. For the same compound, the Concentration in assay [26] stood at 30 µM; in assay [27], 30 nM. The Emax was found to be 50 in assay [28]; 46 in [29]; 84 in assay [30]; 100 in assay [32]; 72 in [33]. In [31], this compound displayed a pKp of 6.04.

A word on the EC50: it is the concentration giving half of the maximal effect. By pA2 is commonly meant a measure of antagonist potency on a negative log scale.
